# Data: ChEMBL document CHEMBL2384906, “Biological activity, design, synthesis and structure activity relationship of some novel derivatives of curcumin containing sulfonamides” (Eur J Med Chem, 2013)
# Calls of active or inactive are those of the source. The calls are words filed in the database; no cut-off is given here.
# Legend:
# Mus musculus = assay: Antiinflammatory activity in mouse assessed as inhibition of carrageenan-induced increase in paw volume at 200 mg/kg administered 1 hr prior to carrageenan challenge measured after 3 hrs relative to control; type: functional
# Outline: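 Mice were fasted 2 h and placed in groups of five. Controls received saline i.p. Phenylbutazone was given at 100 mg/kg i.p., curcumin at 200 mg/kg i.p., and derivatives at 200 mg/kg. After 1 h, 0.1 mL of 1% carrageenan in saline was injected subplantar into the right hind paw. Paw volume was followed by plethysmometer for 3 h, and % inhibition was calculated as (Vc − Vt)/Vc × 100.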
# HCT-116 = assay: Cytotoxicity against human HCT116 cells after 24 hrs by MTT assay; type: functional, cell-based
# Outline: (§1)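 The MTT assay seeded 5 × 10⁴ cells per well and grew them 24 h in RPMI 1640 with compound at 2.5–200 µM. Medium without cells was the blank and adriamycin the positive control. MTT was added for 4 h at 37 °C, formazan was solubilised, and absorbance was read at 570 nm. IC50 is the concentration that cuts viability 50% against untreated cells.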
# QG-56 = assay: Cytotoxicity against human QG56 cells after 24 hrs by MTT assay; type: functional, cell-based; outline: as §1
# HeLa = assay: Cytotoxicity against human HeLa cells after 24 hrs by MTT assay; type: functional, cell-based; outline: as §1
# HepG2 = assay: Cytotoxicity against human HepG2 cells after 24 hrs by MTT assay; type: functional, cell-based; outline: as §1
# Trichoderma viride [1] = assay: Antifungal activity against Trichoderma viride MTCC 1107 after 48 hrs; type: functional; details: MTCC 1107, 48 h
# Trichoderma viride [2] = assay: Antifungal activity against Trichoderma viride MTCC 1107 assessed as zone of inhibition at 20 uM after 48 hrs by disc diffusion method; type: functional; details: MTCC 1107, 48 h, read-out: IZ
# Outline: (§2)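 Spores from 4-day potato dextrose agar cultures, suspended in sterile water at 1.5 × 10⁵ CFU/mL. 0.2 mL was spread on potato dextrose agar. 5 mm filter-paper discs soaked with test compound were laid on the lawn. Incubation was 48 h at 28 °C, then the inhibition zone was measured in mm. Fluconazole was the positive control and acetone the negative control.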
# Trichoderma viride [3] = assay: Antifungal activity against Trichoderma viride MTCC 1107 assessed as zone of inhibition at 40 uM after 48 hrs by disc diffusion method; type: functional; details: MTCC 1107, 48 h, read-out: IZ; outline: as §2
# Trichoderma viride [4] = assay: Antifungal activity against Trichoderma viride MTCC 1107 assessed as zone of inhibition at 80 uM after 48 hrs by disc diffusion method; type: functional; details: MTCC 1107, 48 h, read-out: IZ; outline: as §2
# Curvularia lunata [5] = assay: Antifungal activity against Curvularia lunata MTCC 581 after 48 hrs; type: functional; details: MTCC 581, 48 h
# Curvularia lunata [6] = assay: Antifungal activity against Curvularia lunata MTCC 581 assessed as zone of inhibition at 20 uM after 48 hrs by disc diffusion method; type: functional; details: MTCC 581, 48 h, read-out: IZ; outline: as §2
# Curvularia lunata [7] = assay: Antifungal activity against Curvularia lunata MTCC 581 assessed as zone of inhibition at 40 uM after 48 hrs by disc diffusion method; type: functional; details: MTCC 581, 48 h, read-out: IZ; outline: as §2
# Aspergillus flavus [8] = assay: Antifungal activity against Aspergillus flavus MTCC 1021 after 48 hrs; type: functional; details: MTCC 1021, 48 h
# Curvularia lunata [9] = assay: Antifungal activity against Curvularia lunata MTCC 581 assessed as zone of inhibition at 80 uM after 48 hrs by disc diffusion method; type: functional; details: MTCC 581, 48 h, read-out: IZ; outline: as §2
# Aspergillus flavus [10] = assay: Antifungal activity against Aspergillus flavus MTCC 1021 assessed as zone of inhibition at 20 uM after 48 hrs by disc diffusion method; type: functional; outline: as §2
# Aspergillus flavus [11] = assay: Antifungal activity against Aspergillus flavus MTCC 1021 assessed as zone of inhibition at 40 uM after 48 hrs by disc diffusion method; type: functional; details: MTCC 1021, 48 h, read-out: IZ; outline: as §2
# Aspergillus flavus [12] = assay: Antifungal activity against Aspergillus flavus MTCC 1021 assessed as zone of inhibition at 80 uM after 48 hrs by disc diffusion method; type: functional; details: MTCC 1021, 48 h, read-out: IZ; outline: as §2
# Aspergillus niger [13] = assay: Antifungal activity against Aspergillus niger MTCC 1108 after 48 hrs; type: functional; details: MTCC 1108, 48 h
# Aspergillus niger [14] = assay: Antifungal activity against Aspergillus niger MTCC 1108 assessed as zone of inhibition at 20 uM after 48 hrs by disc diffusion method; type: functional; outline: as §2
# Aspergillus niger [15] = assay: Antifungal activity against Aspergillus niger MTCC 1108 assessed as zone of inhibition at 40 uM after 48 hrs by disc diffusion method; type: functional; outline: as §2
# Aspergillus niger [16] = assay: Antifungal activity against Aspergillus niger MTCC 1108 assessed as zone of inhibition at 80 uM after 48 hrs by disc diffusion method; type: functional; details: MTCC 1108, 48 h, read-out: IZ; outline: as §2
# Escherichia coli [17] = assay: Antimicrobial activity against Escherichia coli ATCC 35218 after 24 hrs by broth micro serial dilution method; type: functional; details: ATCC 35218, 24 h
# Outline: (§3)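 This was broth microdilution in autoclaved Mueller-Hinton broth. 150 µL of compound per well was serially diluted […], and 50 µL of test organism was added. Plates were incubated 24 h at 37 °C and optical density was read.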
# Escherichia coli [18] = assay: Antimicrobial activity against Escherichia coli ATCC 35218 assessed as diameter of inhibition zone at 20 uM after 24 hrs by Kirby -Baur disc diffusion method; type: functional
# Outline: (§4)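 Kirby-Bauer disc diffusion was used. Acetone stocks (160 µM) were serially doubled down to 80, 40 and 20 µM. 4 µL of each went onto 5 mm sterile paper discs, which were dried 30 min at 50 °C. Inoculum was 1.5 × 10⁸ CFU/mL diluted to 3 × 10² CFU/mL, and 50 µL was spread on Mueller-Hinton agar. After 24 h at 37 °C the inhibition-zone diameter was measured. Ciprofloxacin served as positive control.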
# Escherichia coli [19] = assay: Antimicrobial activity against Escherichia coli ATCC 35218 assessed as diameter of inhibition zone at 40 uM after 24 hrs by Kirby -Baur disc diffusion method; type: functional; outline: as §4
# Escherichia coli [20] = assay: Antimicrobial activity against Escherichia coli ATCC 35218 assessed as diameter of inhibition zone at 80 uM after 24 hrs by Kirby -Baur disc diffusion method; type: functional; details: ATCC 35218, 24 h, read-out: DIZ; outline: as §4
# Pseudomonas aeruginosa [21] = assay: Antimicrobial activity against Pseudomonas aeruginosa ATCC 15499 after 24 hrs by broth micro serial dilution method; type: functional; details: ATCC 15499, 24 h; outline: as §3
# Pseudomonas aeruginosa [22] = assay: Antimicrobial activity against Pseudomonas aeruginosa ATCC 15499 assessed as diameter of inhibition zone at 20 uM after 24 hrs by Kirby -Baur disc diffusion method; type: functional; outline: as §4
# Pseudomonas aeruginosa [23] = assay: Antimicrobial activity against Pseudomonas aeruginosa ATCC 15499 assessed as diameter of inhibition zone at 40 uM after 24 hrs by Kirby -Baur disc diffusion method; type: functional; details: ATCC 15499, 24 h, read-out: DIZ; outline: as §4
# Pseudomonas aeruginosa [24] = assay: Antimicrobial activity against Pseudomonas aeruginosa ATCC 15499 assessed as diameter of inhibition zone at 80 uM after 24 hrs by Kirby -Baur disc diffusion method; type: functional; details: ATCC 15499, 24 h, read-out: DIZ; outline: as §4
# Salmonella typhi [25] = assay: Antimicrobial activity against Salmonella typhi ATCC 23564 after 24 hrs by broth micro serial dilution method; type: functional, Salmonella enterica subsp. enterica serovar Typhi; details: Salmonella enterica, ATCC 23564, 24 h
# Salmonella typhi [26] = assay: Antimicrobial activity against Salmonella typhi ATCC 23564 assessed as diameter of inhibition zone at 20 uM after 24 hrs by Kirby -Baur disc diffusion method; type: functional; details: Salmonella enterica subsp. enterica serovar Typhi
# Salmonella typhi [27] = assay: Antimicrobial activity against Salmonella typhi ATCC 23564 assessed as diameter of inhibition zone at 40 uM after 24 hrs by Kirby -Baur disc diffusion method; type: functional; details: Salmonella enterica subsp. enterica serovar Typhi
# Salmonella typhi [28] = assay: Antimicrobial activity against Salmonella typhi ATCC 23564 assessed as diameter of inhibition zone at 80 uM after 24 hrs by Kirby -Baur disc diffusion method; type: functional, Salmonella enterica subsp. enterica serovar Typhi; details: Salmonella enterica, ATCC 23564, 24 h; read-out: DIZ
# Bacillus cereus [29] = assay: Antimicrobial activity against Bacillus cereus MTCC 7350 after 24 hrs by broth micro serial dilution method; type: functional; details: MTCC 7350, 24 h; outline: as §3
# Bacillus cereus [30] = assay: Antimicrobial activity against Bacillus cereus MTCC 7350 assessed as diameter of inhibition zone at 20 uM after 24 hrs by Kirby -Baur disc diffusion method; type: functional; outline: as §4
# Bacillus cereus [31] = assay: Antimicrobial activity against Bacillus cereus MTCC 7350 assessed as diameter of inhibition zone at 40 uM after 24 hrs by Kirby -Baur disc diffusion method; type: functional; outline: as §4
# Bacillus cereus [32] = assay: Antimicrobial activity against Bacillus cereus MTCC 7350 assessed as diameter of inhibition zone at 80 uM after 24 hrs by Kirby -Baur disc diffusion method; type: functional; details: MTCC 7350, 24 h, read-out: DIZ; outline: as §4
# Staphylococcus aureus [33] = assay: Antimicrobial activity against Staphylococcus aureus ATCC 11632 after 24 hrs by broth micro serial dilution method; type: functional; details: ATCC 11632, 24 h; outline: as §3
# Staphylococcus aureus [34] = assay: Antimicrobial activity against Staphylococcus aureus ATCC 11632 assessed as diameter of inhibition zone at 20 uM after 24 hrs by Kirby -Baur disc diffusion method; type: functional; outline: as §4
# Staphylococcus aureus [35] = assay: Antimicrobial activity against Staphylococcus aureus ATCC 11632 assessed as diameter of inhibition zone at 40 uM after 24 hrs by Kirby -Baur disc diffusion method; type: functional; outline: as §4
# Staphylococcus aureus [36] = assay: Antimicrobial activity against Staphylococcus aureus ATCC 11632 assessed as diameter of inhibition zone at 80 uM after 24 hrs by Kirby -Baur disc diffusion method; type: functional; details: ATCC 11632, 24 h, read-out: DIZ; outline: as §4
smiles,measurement,setting,value
COc1cc(/C=C/C(=O)C(/N=N/c2ccc(S(=O)(=O)Nc3cc(C)on3)cc2)=C(O)/C=C/c2ccc(O)c(OC)c2)ccc1O,inhibition in vivo at 200 mg/kg,Mus musculus,14.5%
same,IC50,HCT-116,Not Active
same,IC50,QG-56,Not Active
same,IC50,HeLa,> 100 µM
same,IC50,HepG2,Not Active
same,MIC,Trichoderma viride [1],80 µM
same,zone of inhibition at 20 µM,Trichoderma viride [2],9 mm
same,zone of inhibition at 40 µM,Trichoderma viride [3],11 mm
same,zone of inhibition at 80 µM,Trichoderma viride [4],13 mm
same,MIC,Curvularia lunata [5],80 µM
same,zone of inhibition at 20 µM,Curvularia lunata [6],9 mm
same,zone of inhibition at 40 µM,Curvularia lunata [7],11 mm
same,MIC,Aspergillus flavus [8],80 µM
same,zone of inhibition at 80 µM,Curvularia lunata [9],13 mm
same,inhibition zone (IZ),Aspergillus flavus [10],inactive
same,zone of inhibition at 40 µM,Aspergillus flavus [11],9 mm
same,zone of inhibition at 80 µM,Aspergillus flavus [12],10 mm
same,MIC,Aspergillus niger [13],> 80 µM
same,inhibition zone (IZ),Aspergillus niger [14],inactive
same,inhibition zone (IZ),Aspergillus niger [15],inactive
same,zone of inhibition at 80 µM,Aspergillus niger [16],12 mm
same,MIC,Escherichia coli [17],> 80 µM
same,diameter of the inhibition zone (DIZ),Escherichia coli [18],inactive
same,diameter of the inhibition zone (DIZ),Escherichia coli [19],inactive
same,zone of inhibition at 80 µM,Escherichia coli [20],11 mm
same,MIC,Pseudomonas aeruginosa [21],> 80 µM
same,diameter of the inhibition zone (DIZ),Pseudomonas aeruginosa [22],inactive
same,zone of inhibition at 40 µM,Pseudomonas aeruginosa [23],9 mm
same,zone of inhibition at 80 µM,Pseudomonas aeruginosa [24],9 mm
same,MIC,Salmonella typhi [25],> 80 µM
same,diameter of the inhibition zone (DIZ),Salmonella typhi [26],inactive
same,diameter of the inhibition zone (DIZ),Salmonella typhi [27],inactive
same,zone of inhibition at 80 µM,Salmonella typhi [28],9 mm
same,MIC,Bacillus cereus [29],> 80 µM
same,diameter of the inhibition zone (DIZ),Bacillus cereus [30],inactive
same,diameter of the inhibition zone (DIZ),Bacillus cereus [31],inactive
same,zone of inhibition at 80 µM,Bacillus cereus [32],9 mm
same,MIC,Staphylococcus aureus [33],> 80 µM
same,diameter of the inhibition zone (DIZ),Staphylococcus aureus [34],inactive
same,diameter of the inhibition zone (DIZ),Staphylococcus aureus [35],inactive
same,zone of inhibition at 80 µM,Staphylococcus aureus [36],9 mm
